Reference: ChEMBL document CHEMBL3808334, “Synthesis and in vitro evaluation of novel triazine analogues as anticancer agents and their interaction studies with bovine serum albumin” (Eur J Med Chem, 2016)

Assays:
[1] = tested on: MDA-MB-231; experiment: Growth inhibition of human MDA-MB-231 cells assessed as cell growth at 10^-4 M incubated for 48 hrs by sulforhodamine B assay; type: functional; settings: MDA-MB-231, 48 h, read-out: Activity
[2] = Growth inhibition of human MOLT4 cells incubated for 48 hrs by sulforhodamine B assay; type: functional; settings: MOLT-4, 48 h
Summary of the method: (§1)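 Cells were plated at 5,000–40,000 per well according to doubling time and preincubated 24 h at 37 °C in 5% CO2; time-zero plates were then TCA-fixed. Five concentrations (10-fold or ½-log dilutions, DMSO stock) were incubated 48 h. Cells were TCA-fixed, stained with 0.4% SRB and read at 515 nm. GI50 was taken where [(Ti−Tz)/(C−Tz)]×100 = 50.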

[3] = tested on: SK-MEL-2; experiment: Growth inhibition of human SK-MEL-2 cells incubated for 48 hrs by sulforhodamine B assay; type: functional; settings: SK-MEL-2, 48 h; summary of the method: as §1
[4] = Growth inhibition of human OVCAR3 cells incubated for 48 hrs by sulforhodamine B assay; type: functional; settings: OVCAR-3, 48 h; summary of the method: as §1
[5] = Growth inhibition of human OVCAR5 cells assessed as cell growth at 10^-8 M incubated for 48 hrs by sulforhodamine B assay; type: functional; settings: OVCAR-5, 48 h, read-out: Activity
[6] = tested on: NCI/ADR-RES; experiment: Growth inhibition of human NCI/ADR-RES cells assessed as cell growth at 10^-5 M incubated for 48 hrs by sulforhodamine B assay; type: functional; settings: read-out: Activity
[7] = tested on: 786-0; experiment: Growth inhibition of human 786-0 cells assessed as cell growth at 10^-5 M incubated for 48 hrs by sulforhodamine B assay; type: functional; settings: 786-0, 48 h, read-out: Activity
Summary of the method: (§2)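 Five-dose assay: five concentrations from 10-fold or ½-log serial dilutions. Cells are plated at 5,000–40,000 per well according to doubling time, grown 24 h, then exposed 48 h at 37 °C, 5% CO₂. Fixed with cold 50% TCA (final addition) for 60 min at 4 °C and stained with 0.4% SRB in 1% acetic acid. Bound dye is solubilized in 10 mM Tris base and read at 515 nm. GI₅₀ is where [(Ti−Tz)/(C−Tz)]×100 = 50, with a time-zero plate as Tz.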

[8] = tested on: 786-0; experiment: Growth inhibition of human 786-0 cells assessed as cell growth at 10^-8 M incubated for 48 hrs by sulforhodamine B assay; type: functional; settings: 786-0, 48 h, read-out: Activity; summary of the method: as §2
[9] = Growth inhibition of human Caki1 cells assessed as cell growth at 10^-5 M incubated for 48 hrs by sulforhodamine B assay; type: functional; settings: CAKI-1, 48 h, read-out: Activity
Summary of the method: (§3)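 Cells seeded at 5,000–40,000/well according to doubling time and preincubated 24 h at 37 °C, 5% CO2. Time-zero plates were TCA-fixed. DMSO concentrate was diluted in medium with 50 µg/ml gentamicin to give five concentrations (10-fold or ½ log steps), then exposed 48 h. Cells were TCA-fixed, stained with 0.4% SRB and read at 515 nm. Percent growth was taken against time-zero and control; GI50, TGI and LC50 derived.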

[10] = tested on: Malme-3M; experiment: Growth inhibition of human MALME-3M cells assessed as cell growth at 10^-4 M incubated for 48 hrs by sulforhodamine B assay; type: functional; settings: read-out: Activity
[11] = Growth inhibition of human OVCAR3 cells assessed as cell growth at 10^-4 M incubated for 48 hrs by sulforhodamine B assay; type: functional; settings: OVCAR-3, 48 h, read-out: Activity
[12] = tested on: 786-0; experiment: Growth inhibition of human 786-0 cells assessed as cell growth at 10^-4 M incubated for 48 hrs by sulforhodamine B assay; type: functional; settings: 786-0, 48 h, read-out: Activity; summary of the method: as §2
[13] = Growth inhibition of human OVCAR3 cells assessed as cell growth at 10^-7 M incubated for 48 hrs by sulforhodamine B assay; type: functional; settings: OVCAR-3, 48 h, read-out: Activity
[14] = Growth inhibition of human OVCAR4 cells assessed as cell growth at 10^-7 M incubated for 48 hrs by sulforhodamine B assay; type: functional; settings: OVCAR-4, 48 h, read-out: Activity
[15] = Growth inhibition of human HOP62 cells assessed as cell growth at 10^-8 M incubated for 48 hrs by sulforhodamine B assay; type: functional; settings: HOP-62, 48 h, read-out: Activity
[16] = tested on: MDA-MB-231; experiment: Growth inhibition of human MDA-MB-231 cells assessed as cell growth at 10^-7 M incubated for 48 hrs by sulforhodamine B assay; type: functional; settings: MDA-MB-231, 48 h, read-out: Activity
[17] = tested on: CCRF-CEM; experiment: Growth inhibition of human CCRF-CEM cells assessed as cell growth at 10^-6 M incubated for 48 hrs by sulforhodamine B assay; type: functional; settings: read-out: Activity
Summary of the method: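 Leukemia line in the five-dose format: five concentrations from 10-fold or ½-log serial dilutions. Plated at 5,000–40,000 cells per well, preincubated 24 h, then compound added for 48 h at 37 °C, 5% CO₂. Sulforhodamine B absorbance read at 515 nm. Growth is computed against time-zero (Tz) and control (C) readings; GI₅₀ is where [(Ti−Tz)/(C−Tz)]×100 = 50.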

[18] = tested on: A549; experiment: Growth inhibition of human A549/ATCC cells assessed as cell growth at 10^-6 M incubated for 48 hrs by sulforhodamine B assay; type: functional; settings: A549, 48 h, read-out: Activity; summary of the method: as §2
[19] = Growth inhibition of human HCT15 cells assessed as cell growth at 10^-6 M incubated for 48 hrs by sulforhodamine B assay; type: functional; settings: HCT-15, 48 h, read-out: Activity; summary of the method: as §3
[20] = Growth inhibition of human SF295 cells assessed as cell growth at 10^-6 M incubated for 48 hrs by sulforhodamine B assay; type: functional; settings: SF-295, 48 h, read-out: Activity
[21] = Growth inhibition of human SF539 cells assessed as cell growth at 10^-5 M incubated for 48 hrs by sulforhodamine B assay; type: functional; settings: SF-539, 48 h, read-out: Activity
[22] = Growth inhibition of human OVCAR3 cells assessed as cell growth at 10^-5 M incubated for 48 hrs by sulforhodamine B assay; type: functional; settings: OVCAR-3, 48 h, read-out: Activity
[23] = Growth inhibition of human HOP92 cells assessed as cell growth at 10 uM incubated for 48 hrs by sulforhodamine B assay; type: functional; settings: HOP-92, 48 h, read-out: Activity
[24] = Growth inhibition of human SF295 cells assessed as cell growth at 10 uM incubated for 48 hrs by sulforhodamine B assay; type: functional; settings: SF-295, 48 h, read-out: Activity
[25] = biological target: Albumin (Bos taurus, UniProt P02769); experiment: Binding affinity to bovine serum albumin assessed as red shift in emission intensity up to 20 uM by fluorescence spectroscopic analysis relative to control; type: ADME; settings: cattle, isolated protein
Sequence of Albumin (P02769 whole entry): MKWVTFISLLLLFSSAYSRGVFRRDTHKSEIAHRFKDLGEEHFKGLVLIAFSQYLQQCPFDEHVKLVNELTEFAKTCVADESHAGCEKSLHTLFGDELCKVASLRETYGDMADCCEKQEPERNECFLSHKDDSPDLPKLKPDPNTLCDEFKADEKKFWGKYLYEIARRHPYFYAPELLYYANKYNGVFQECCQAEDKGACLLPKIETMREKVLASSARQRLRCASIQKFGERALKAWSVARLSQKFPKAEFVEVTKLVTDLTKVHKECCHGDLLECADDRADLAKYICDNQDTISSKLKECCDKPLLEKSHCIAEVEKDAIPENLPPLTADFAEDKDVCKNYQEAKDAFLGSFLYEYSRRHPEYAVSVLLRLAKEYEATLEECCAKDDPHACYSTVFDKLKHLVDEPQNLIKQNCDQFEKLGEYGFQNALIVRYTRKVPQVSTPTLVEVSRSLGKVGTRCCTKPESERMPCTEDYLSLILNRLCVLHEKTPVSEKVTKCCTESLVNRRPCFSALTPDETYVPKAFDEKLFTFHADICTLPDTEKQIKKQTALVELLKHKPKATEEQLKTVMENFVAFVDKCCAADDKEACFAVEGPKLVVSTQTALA
Summary of the method: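 Fluorescence titration of 10 µM BSA in 0.1 M phosphate buffer pH 7.4 with compound at 0–20 µM, diluted from DMSO stocks. Excitation 280 nm, slit 10 nm, 1 cm quartz cell, 300 K. Changes in the 350 nm Trp emission, new bands near 370–373 nm and isoemissive points are read against BSA alone.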

[26] = read-out: LC50 (the source's name)
[27] = read-out: pLC50 (the source's name) (converted)

Structure (SMILES): Fc1ccc(-c2nc(Nc3ccc(-c4nc5ccccc5[nH]4)cc3)nc(N3CCOCC3)n2)cc1
- growth at 100 µM [1]: -33%
- GI50 ([2]; read-out: GI50): 2.15 µM
- CC50 [2, 26]: > 100 µM
- TGI ([2]; read-out: TGI): 6.13 µM
- GI50 ([2]; read-out: pGI50 (converted)): 2.14 µM
- CC50 [2, 27]: > 100 µM
- TGI ([2]; read-out: pTGI (converted)): 6.17 µM
- GI50 ([3]; read-out: GI50): 2.33 µM
- CC50 [3, 26]: > 100 µM
- TGI ([3]; read-out: TGI): 5.49 µM
- GI50 ([3]; read-out: pGI50 (converted)): 2.34 µM
- CC50 [3, 27]: > 100 µM
- TGI ([3]; read-out: pTGI (converted)): 5.5 µM
- GI50 ([4]; read-out: GI50): 1.82 µM
- TGI ([4]; read-out: TGI): 3.91 µM
- GI50 ([4]; read-out: pGI50 (converted)): 1.82 µM
- TGI ([4]; read-out: pTGI (converted)): 3.89 µM
- growth at 0.01 µM [5]: 93%
- growth at 10 µM [6]: 10%
- growth at 10 µM [7]: -70%
- growth at 0.01 µM [8]: 100%
- growth at 10 µM [9]: -37%
- growth at 100 µM [10]: -58%
- growth at 100 µM [11]: -45%
- growth at 100 µM [12]: -68%
- growth at 0.1 µM [13]: 100%
- growth at 0.1 µM [14]: 104%
- growth at 0.01 µM [15]: 98%
- growth at 0.1 µM [16]: 86%
- growth at 1 µM [17]: 92%
- growth at 1 µM [18]: 99%
- growth at 1 µM [19]: 74%
- growth at 1 µM [20]: 72%
- growth at 10 µM [21]: -60%
- growth at 10 µM [22]: -61%
- growth at 10 µM [23]: -6.57%
- growth at 10 µM [24]: -63.5%
- Activity [25]: 23 nm

Structure (SMILES): Clc1ccc(-c2nc(Nc3ccc(-c4nc5ccccc5[nH]4)cc3)nc(N3CCOCC3)n2)cc1
- growth at 100 µM [1]: -22%
- GI50 ([2]; read-out: GI50): 0.217 µM
- TGI ([2]; read-out: TGI): 0.573 µM
- GI50 ([2]; read-out: pGI50 (converted)): 0.219 µM
- TGI ([2]; read-out: pTGI (converted)): 0.575 µM
- GI50 ([3]; read-out: GI50): 1.8 µM
- TGI ([3]; read-out: TGI): 3.37 µM
- GI50 ([3]; read-out: pGI50 (converted)): 1.82 µM
- TGI ([3]; read-out: pTGI (converted)): 3.39 µM
- GI50 ([4]; read-out: GI50): 0.374 µM
- CC50 [4, 26]: 3.99 µM
- TGI ([4]; read-out: TGI): 1.37 µM
- GI50 ([4]; read-out: pGI50 (converted)): 0.372 µM
- CC50 [4, 27]: 3.98 µM
- TGI ([4]; read-out: pTGI (converted)): 1.38 µM
- growth at 0.01 µM [5]: 97%
- growth at 10 µM [6]: -72%
- growth at 10 µM [7]: -87%
- growth at 0.01 µM [8]: 99%
- growth at 10 µM [9]: -99%
- growth at 100 µM [10]: -16%
- growth at 100 µM [11]: -71%
- growth at 100 µM [12]: -21%
- growth at 0.1 µM [13]: 97%
- growth at 0.1 µM [14]: 98%
- growth at 0.01 µM [15]: 91%
- growth at 0.1 µM [16]: 92%
- growth at 1 µM [17]: -19%
- growth at 1 µM [18]: 40%
- growth at 1 µM [19]: -57%
- growth at 1 µM [20]: 77%
- growth at 10 µM [21]: -87%
- growth at 10 µM [22]: -93%
- growth at 10 µM [23]: -72.1%
- growth at 10 µM [24]: -94.4%
- Activity [25]: 22 nm

Structure (SMILES): c1ccc2[nH]c(-c3ccc(Nc4nc(N5CCCCC5)nc(N5CCOCC5)n4)cc3)nc2c1
- growth at 100 µM [1]: -16%
- GI50 ([2]; read-out: GI50): 2.73 µM
- CC50 [2, 26]: > 100 µM
- TGI ([2]; read-out: TGI): 7.89 µM
- GI50 ([2]; read-out: pGI50 (converted)): 2.75 µM
- CC50 [2, 27]: > 100 µM
- TGI ([2]; read-out: pTGI (converted)): 7.94 µM
- GI50 ([3]; read-out: GI50): 2.34 µM
- CC50 [3, 26]: 25.8 µM
- TGI ([3]; read-out: TGI): 5.36 µM
- GI50 ([3]; read-out: pGI50 (converted)): 2.34 µM
- CC50 [3, 27]: 25.7 µM
- TGI ([3]; read-out: pTGI (converted)): 5.37 µM
- GI50 ([4]; read-out: GI50): 2.4 µM
- CC50 [4, 26]: > 100 µM
- TGI ([4]; read-out: TGI): 6.19 µM
- GI50 ([4]; read-out: pGI50 (converted)): 2.4 µM
- CC50 [4, 27]: > 100 µM
- TGI ([4]; read-out: pTGI (converted)): 6.17 µM
- growth at 0.01 µM [5]: 101%
- growth at 10 µM [6]: 28%
- growth at 10 µM [7]: -78%
- growth at 0.01 µM [8]: 99%
- growth at 10 µM [9]: -55%
- growth at 100 µM [10]: -80%
- growth at 100 µM [11]: -49%
- growth at 100 µM [12]: -87%
- growth at 0.1 µM [13]: 104%
- growth at 0.1 µM [14]: 97%
- growth at 0.01 µM [15]: 96%
- growth at 0.1 µM [16]: 98%
- growth at 1 µM [17]: 100%
- growth at 1 µM [18]: 101%
- growth at 1 µM [19]: 87%
- growth at 1 µM [20]: 84%
- growth at 10 µM [21]: -28%
- growth at 10 µM [22]: -25%
- growth at 10 µM [23]: 43.4%
- growth at 10 µM [24]: -51.4%
- Activity [25]: 25 nm
